Activity calls are given as the source filed them.
Experiments:
Aspergillus nidulans = assay: Antifungal activity against Aspergillus nidulans ATCC 38163 assessed as fungal growth inhibition by double dilution method; assay type: functional
Cryptococcus neoformans = assay: Antifungal activity against Cryptococcus neoformans ATCC MYA-895 assessed as fungal growth inhibition by double dilution method; assay type: functional
In short: (§1)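 Broth microdilution after CLSI M27-A3/M38-A2 with minor changes. Single colony grown overnight in YPD at 35 °C, 200 rpm. Compound final range 0.06-31.3 µg/mL; incubated 48 h at 35 °C.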

Aspergillus terreus = assay: Antifungal activity against Aspergillus terreus ATCC MYA-3633 assessed as fungal growth inhibition by double dilution method; assay type: functional
[Candida] auris [1] = Antifungal activity against Candida auris AR Bank # 0384 assessed as fungal growth inhibition by double dilution method; assay type: functional; conditions: Candidozyma auris; in short: as §1
HEK293 = assay: Cytotoxicity against human HEK-293 cells assessed as reduction in cell viability at 31.3 microg/ml; assay type: toxicity, cell-based; conditions: dose 31.3 µg/ml
In short: (§2)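 Cells in DMEM with 10% FBS and 1% Pen/Strep, seeded at 10,000 cells/well and held overnight at 37 °C, 5% CO2. Compounds added at final 31.3-0.12 µg/mL (0.05% DMSO vehicle) for 24 h. Resazurin then added for 6 h; fluorescence read at ex 560/em 590. Triton X-100 1% as positive control; values normalized to vehicle. Run in quadruplicate.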

[Candida] auris [2] = Antifungal activity against Candida auris AR Bank # 381 assessed as fungal growth inhibition by double dilution method; assay type: functional; conditions: Candidozyma auris; in short: as §1
Saccharomyces cerevisiae [3] = assay: Antifungal activity against Saccharomyces cerevisiae AR Bank # 399 assessed as fungal growth inhibition by double dilution method; assay type: functional; in short: as §1
[Candida] auris [4] = Antifungal activity against Candida auris AR Bank # 382 assessed as fungal growth inhibition by double dilution method; assay type: functional; conditions: Candidozyma auris; in short: as §1
Candida duobushaemulonii [5] = assay: Antifungal activity against Candida duobushaemulonii AR Bank # 391 assessed as fungal growth inhibition by double dilution method; assay type: functional; conditions: Candidozyma duobushaemuli; in short: as §1
Candida albicans [6] = assay: Antifungal activity against Candida albicans ATCC 64124 assessed as fungal growth inhibition by double dilution method; assay type: functional
In short: (§3)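 Broth microdilution after CLSI M27-A3/M38-A2 with minor modifications. A single colony was grown overnight in YPD at 35 °C with shaking at 200 rpm. Cells were mixed 1:1 with compound (final 0.06-31.3 µg/mL, from DMSO stocks) and incubated 48 h at 35 °C.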

Candida duobushaemulonii [7] = assay: Antifungal activity against Candida duobushaemulonii AR Bank # 394 assessed as fungal growth inhibition by double dilution method; assay type: functional; conditions: Candidozyma duobushaemuli; in short: as §1
Pichia kudriavzevii [8] = assay: Antifungal activity against Pichia kudriavzevii ATCC 6258 assessed as fungal growth inhibition by double dilution method; assay type: functional; in short: as §1
[Candida] auris [9] = Antifungal activity against Candida auris AR Bank # 388 assessed as fungal growth inhibition by double dilution method; assay type: functional; conditions: Candidozyma auris; in short: as §1
[Candida] auris [10] = Antifungal activity against Candida auris AR Bank # 390 assessed as fungal growth inhibition by double dilution method; assay type: functional; conditions: Candidozyma auris; in short: as §1
Saccharomyces cerevisiae [11] = assay: Antifungal activity against Saccharomyces cerevisiae AR Bank # 400 assessed as fungal growth inhibition by double dilution method; assay type: functional; in short: as §1
Aspergillus fumigatus [12] = assay: Antifungal activity against Aspergillus fumigatus NRRL 6113 assessed as fungal growth inhibition by double dilution method; assay type: functional
[Candida] auris [13] = Antifungal activity against Candida auris AR Bank # 385 assessed as fungal growth inhibition by double dilution method; assay type: functional; conditions: Candidozyma auris; in short: as §1
Candida albicans [14] = assay: Antifungal activity against Candida albicans ATCC 10231 assessed as fungal growth inhibition by double dilution method; assay type: functional; in short: as §1
[Candida] auris [15] = Antifungal activity against Candida auris AR Bank # 389 assessed as fungal growth inhibition by double dilution method; assay type: functional; conditions: Candidozyma auris; in short: as §1
[Candida] haemuloni [16] = Antifungal activity against Candida haemulonii AR Bank # 393 assessed as fungal growth inhibition by double dilution method; assay type: functional; conditions: Candidozyma haemuli; in short: as §1
Aspergillus fumigatus [17] = assay: Antifungal activity against Aspergillus fumigatus NRRL 163 assessed as fungal growth inhibition by double dilution method; assay type: functional
Candida albicans [18] = assay: Antifungal activity against itraconazole/fluconazole resistant Candida albicans ATCC 90819 assessed as fungal growth inhibition by double dilution method; assay type: functional; in short: as §3
Candida duobushaemulonii [19] = assay: Antifungal activity against Candida duobushaemulonii AR Bank # 392 assessed as fungal growth inhibition by double dilution method; assay type: functional; conditions: Candidozyma duobushaemuli; in short: as §1
Pichia kudriavzevii [20] = assay: Antifungal activity against Pichia kudriavzevii AR Bank # 397 assessed as fungal growth inhibition by double dilution method; assay type: functional; in short: as §1
Aspergillus fumigatus [21] = assay: Antifungal activity against Aspergillus fumigatus NRRL 5109 assessed as fungal growth inhibition by double dilution method; assay type: functional
Aspergillus flavus = assay: Antifungal activity against Aspergillus flavus ATCC MYA-3631 assessed as fungal growth inhibition by double dilution method; assay type: functional
Nakaseomyces glabratus [22] = assay: Antifungal activity against Candida glabrata ATCC 2001 assessed as fungal growth inhibition by double dilution method; assay type: functional; in short: as §1
Candida albicans [23] = assay: Antifungal activity against itraconazole/fluconazole susceptible Candida albicans ATCC MYA-2310 assessed as fungal growth inhibition by double dilution method; assay type: functional; in short: as §3
Candida albicans [24] = assay: Antibiofilm activity against Candida albicans ATCC 10231 assessed as reduction in biofilm production at 1.96 to 3.9 microg/ml by biofilm formation assay; assay type: functional, organism-based; conditions: dose 1.96-3.9 µg/ml
Candida albicans [25] = assay: Antifungal activity against itraconazole/fluconazole susceptible Candida albicans ATCC MYA-2876 assessed as fungal growth inhibition by double dilution method; assay type: functional; in short: as §3
[Candida] haemuloni [26] = Antifungal activity against Candida haemulonii AR Bank # 395 assessed as fungal growth inhibition by double dilution method; assay type: functional; conditions: Candidozyma haemuli; in short: as §1
Candida albicans [27] = assay: Antifungal activity against itraconazole/fluconazole resistant Candida albicans ATCC MYA-1237 assessed as fungal growth inhibition by double dilution method; assay type: functional; in short: as §3
Clavispora lusitaniae = assay: Antifungal activity against Clavispora lusitaniae AR Bank # 398 assessed as fungal growth inhibition by double dilution method; assay type: functional; in short: as §1
[Candida] auris [28] = Antifungal activity against Candida auris AR Bank # 387 assessed as fungal growth inhibition by double dilution method; assay type: functional; conditions: Candidozyma auris; in short: as §1
[Candida] auris [29] = Antifungal activity against Candida auris AR Bank # 0390 assessed as fungal growth inhibition by double dilution method; assay type: functional; conditions: Candidozyma auris; in short: as §1
[Candida] auris [30] = Antifungal activity against Candida auris AR Bank # 386 assessed as fungal growth inhibition by double dilution method; assay type: functional; conditions: Candidozyma auris; in short: as §1
[Candida] auris [31] = Antifungal activity against Candida auris AR Bank # 383 assessed as fungal growth inhibition by double dilution method; assay type: functional; conditions: Candidozyma auris; in short: as §1
[Candida] auris [32] = Antifungal activity against Candida auris AR Bank # 384 assessed as fungal growth inhibition by double dilution method; assay type: functional; conditions: Candidozyma auris; in short: as §1
Candida albicans [33] = assay: Antifungal activity against itraconazole/fluconazole resistant Candida albicans ATCC MYA-1003 assessed as fungal growth inhibition by double dilution method; assay type: functional; in short: as §3
HepG2 = assay: Cytotoxicity against human HepG2 cells assessed as reduction in cell viability upto 31.3 microg/ml; assay type: toxicity, cell-based; conditions: dose < 31.3 µg/ml; in short: as §2
Nakaseomyces glabratus [34] = assay: Antifungal activity against Candida glabrata ATCC 22019 assessed as fungal growth inhibition by double dilution method; assay type: functional; in short: as §1
J774.A1 = assay: Cytotoxicity against J774A.1 cells assessed as reduction in cell viability at 31.3 microg/ml; assay type: toxicity, cell-based; conditions: mouse, dose 31.3 µg/ml; in short: as §2
Kodamaea ohmeri = assay: Antifungal activity against Kodamaea ohmeri AR Bank # 396 assessed as fungal growth inhibition by double dilution method; assay type: functional; in short: as §1

O=C(NNc1cccc(F)c1)c1ccccn1
0.24 µg/mL: MIC (Pichia kudriavzevii [8]) | MIC ([Candida] auris [10]) | MIC (Candida duobushaemulonii [19]) | MIC (Pichia kudriavzevii [20]) | MIC ([Candida] auris [29]) | MIC (Kodamaea ohmeri)
active: Activity (Candida albicans [24])
0.12 µg/mL: MIC (Cryptococcus neoformans) | MIC ([Candida] auris [15]) | MIC ([Candida] haemuloni [16])
1.95 µg/mL: MIC (Aspergillus terreus) | MIC ([Candida] auris [1]) | MIC (Saccharomyces cerevisiae [3]) | MIC (Saccharomyces cerevisiae [11]) | MIC (Nakaseomyces glabratus [22]) | MIC (Candida albicans [23]) | MIC ([Candida] auris [31]) | MIC ([Candida] auris [32]) | MIC (Nakaseomyces glabratus [34])
Non-Toxic: Activity (HEK293) | Activity (HepG2) | Activity (J774.A1)
0.98 µg/mL: MIC ([Candida] auris [4]) | MIC (Candida albicans [6]) | MIC ([Candida] auris [13]) | MIC (Candida albicans [25]) | MIC (Candida albicans [27]) | MIC (Clavispora lusitaniae) | MIC (Candida albicans [33])
7.8 µg/mL: MIC (Aspergillus flavus)
≤ 0.06 µg/mL: MIC (Candida albicans [14]) | MIC ([Candida] haemuloni [26])
0.49 µg/mL: MIC (Aspergillus nidulans) | MIC ([Candida] auris [2]) | MIC (Candida duobushaemulonii [5]) | MIC (Candida duobushaemulonii [7]) | MIC ([Candida] auris [9]) | MIC (Candida albicans [18]) | MIC ([Candida] auris [28]) | MIC ([Candida] auris [30])
> 31.3 µg/mL: MIC (Aspergillus fumigatus [12]) | MIC (Aspergillus fumigatus [17]) | MIC (Aspergillus fumigatus [21])
